The source made the active and inactive calls. The calls are words filed in the database; no cut-off is given here.
Assays:
Cytochrome P450 2C9 [1] = molecular target: T1, Cytochrome P450 2C9 (Homo sapiens, UniProt P11712); assay: Inhibition of CYP2C9 (unknown origin); assay type: ADME
[2] = molecular target: Indoleamine 2,3-dioxygenase 2 (Homo sapiens) (UniProt Q6ZQW0); assay: Inhibition of human recombinant IDO-2 up to 200 uM using tryptophan as substrate after 22 mins by LC-MS/MS method
Method in brief: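 Human IDO2 at 250 nM with inhibitor in duplicate, room temperature, in Mg/Ca-free PBS with 20 mM ascorbate, 10 μM methylene blue, 800 nM catalase, 15 μM tryptophan; HCl stop after 22 min; kynurenine quantified by RapidFire SPE-MS/MS; two replicates, geometric means.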

Mus musculus [3] = assay: AUC (infinity) in CD-1 mouse assessed as (R)-3-(5-fluoro-1H-indol-3-yl)pyrrolidine-2,5-dione at 1 mg/kg, iv by LC-MS/MS method; assay type: ADME, organism-based; design: dose 1 mg/kg, route intravenous, time infinity; settings: in vivo
Method in brief: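 Racemate given as a single 1 mg/kg IV dose to male CD-1 mice, Wistar-Han rats or beagle dogs (n=3 per species). Plasma levels of the (R)-enantiomer measured by chiral LC-MS/MS. Mean AUCinf, CLp, Vss and t1/2 reported.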

Mus musculus [4] = assay: Volume of distribution at steady state in CD-1 mouse assessed as (R)-3-(5-fluoro-1H-indol-3-yl)pyrrolidine-2,5-dione at 1 mg/kg, iv by LC-MS/MS method; assay type: ADME, organism-based; settings: in vivo
[5] = Intrinsic apparent clearance in rat hepatocytes assessed per million cells; assay type: ADME, cell-based, Hepatocyte
[6] = Intrinsic apparent clearance in dog hepatocytes assessed per million cells; assay type: ADME, cell-based, Canis lupus familiaris, Hepatocyte
Rattus norvegicus [7] = assay: Cmax in Wistar-Han rat assessed as (R)-3-(5-fluoro-1H-indol-3-yl)pyrrolidine-2,5-dione at 3 mg/kg, po; assay type: ADME, organism-based; design: dose 3 mg/kg, route oral; settings: in vivo
Canis familiaris [8] = assay: Cmax in beagle dog assessed as (R)-3-(5-fluoro-1H-indol-3-yl)pyrrolidine-2,5-dione at 3 mg/kg, po; assay type: ADME, organism-based, Canis lupus familiaris; design: dose 3 mg/kg, route oral; settings: in vivo
Mus musculus [9] = assay: AUC (infinity) in CD-1 mouse assessed as (R)-3-(5-fluoro-1H-indol-3-yl)pyrrolidine-2,5-dione at 3 mg/kg, po; assay type: ADME, organism-based; design: dose 3 mg/kg, route oral, time infinity; settings: in vivo
Rattus norvegicus [10] = assay: AUC (infinity) in Wistar-Han rat assessed as (R)-3-(5-fluoro-1H-indol-3-yl)pyrrolidine-2,5-dione at 3 mg/kg, po; assay type: ADME, organism-based; design: dose 3 mg/kg, route oral, time infinity; settings: in vivo
Canis familiaris [11] = assay: AUC (infinity) in beagle dog assessed as (R)-3-(5-fluoro-1H-indol-3-yl)pyrrolidine-2,5-dione at 3 mg/kg, po; assay type: ADME, organism-based, Canis lupus familiaris; design: dose 3 mg/kg, route oral, time infinity; settings: in vivo
Rattus norvegicus [12] = assay: Half life in Wistar-Han rat assessed as (R)-3-(5-fluoro-1H-indol-3-yl)pyrrolidine-2,5-dione at 3 mg/kg, po; assay type: ADME, organism-based; settings: in vivo
Canis familiaris [13] = assay: Half life in beagle dog assessed as (R)-3-(5-fluoro-1H-indol-3-yl)pyrrolidine-2,5-dione at 3 mg/kg, po; assay type: ADME, organism-based, Canis lupus familiaris; settings: in vivo
Mus musculus [14] = assay: Oral bioavailability in CD-1 mouse assessed as (R)-3-(5-fluoro-1H-indol-3-yl)pyrrolidine-2,5-dione at 3 mg/kg; assay type: ADME, organism-based; settings: in vivo
Rattus norvegicus [15] = assay: Oral bioavailability in Wistar-Han rat assessed as (R)-3-(5-fluoro-1H-indol-3-yl)pyrrolidine-2,5-dione at 3 mg/kg; assay type: ADME, organism-based; settings: in vivo
Canis familiaris [16] = assay: Oral bioavailability in beagle dog assessed as (R)-3-(5-fluoro-1H-indol-3-yl)pyrrolidine-2,5-dione at 3 mg/kg; assay type: ADME, organism-based, Canis lupus familiaris; settings: in vivo
[17] = Total brain to plasma partition coefficient, Kp in po dosed rat assessed as (R)-3-(5-fluoro-1H-indol-3-yl)pyrrolidine-2,5-dione; assay type: ADME, organism-based
Method in brief: (§1)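 Racemate dosed orally to rats; active enantiomer measured in brain, CSF and plasma; total brain/plasma ratio and unbound brain/unbound plasma ratio calculated.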

[18] = Ratio of unbound drug level in brain to plasma in po dosed rat assessed as (R)-3-(5-fluoro-1H-indol-3-yl)pyrrolidine-2,5-dione; assay type: ADME, organism-based; method in brief: as §1
[19] = Drug excretion in rat bile assessed as (R)-3-(5-fluoro-1H-indol-3-yl)pyrrolidine-2,5-dione; assay type: ADME; settings: in vivo
Method in brief: (§2)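 Racemate dosed to rats (urine and bile collected) and to dogs (urine collected). The percentage of the dose excreted as unchanged (R)-enantiomer was measured.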

[20] = Drug excretion in dog urine assessed as (R)-3-(5-fluoro-1H-indol-3-yl)pyrrolidine-2,5-dione; assay type: ADME, Canis lupus familiaris; settings: in vivo; method in brief: as §2
[21] = Drug metabolism in human hepatocytes assessed as oxidation; assay type: ADME, cell-based, Hepatocyte
[22] = Drug metabolism in mouse hepatocytes assessed as hydrolysis; assay type: ADME, cell-based, Hepatocyte
[23] = Drug metabolism in dog hepatocytes assessed as hydrolysis; assay type: ADME, cell-based, Canis lupus familiaris, Hepatocyte
Cytochrome P450 2C9 [24] = molecular target: T1, Cytochrome P450 2C9; assay: Time/NADPH-dependent inhibition of CYP2C9 (unknown origin); assay type: ADME
Cytochrome P450 2C19 [25] = molecular target: T2, Cytochrome P450 2C19 (Homo sapiens, UniProt P33261); assay: Time/NADPH-dependent inhibition of CYP2C19 (unknown origin); assay type: ADME
T2 sequence (P33261 whole entry): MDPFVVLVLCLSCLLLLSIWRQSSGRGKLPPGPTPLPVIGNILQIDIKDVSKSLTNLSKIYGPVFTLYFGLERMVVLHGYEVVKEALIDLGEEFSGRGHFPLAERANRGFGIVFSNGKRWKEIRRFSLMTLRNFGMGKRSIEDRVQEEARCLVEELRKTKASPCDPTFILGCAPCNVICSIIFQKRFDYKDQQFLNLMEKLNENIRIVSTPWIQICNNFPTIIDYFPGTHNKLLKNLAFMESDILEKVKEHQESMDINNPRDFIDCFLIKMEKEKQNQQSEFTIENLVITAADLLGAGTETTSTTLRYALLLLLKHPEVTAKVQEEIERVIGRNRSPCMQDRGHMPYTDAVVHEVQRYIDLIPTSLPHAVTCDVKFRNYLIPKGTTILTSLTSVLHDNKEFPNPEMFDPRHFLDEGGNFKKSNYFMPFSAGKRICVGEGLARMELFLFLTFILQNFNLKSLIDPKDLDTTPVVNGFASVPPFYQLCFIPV

Cytochrome P450 2D6 [26] = molecular target: T3, Cytochrome P450 2D6 (Homo sapiens, UniProt P10635); assay: Time/NADPH-dependent inhibition of CYP2D6 (unknown origin); assay type: ADME
T3 sequence (P10635 whole entry): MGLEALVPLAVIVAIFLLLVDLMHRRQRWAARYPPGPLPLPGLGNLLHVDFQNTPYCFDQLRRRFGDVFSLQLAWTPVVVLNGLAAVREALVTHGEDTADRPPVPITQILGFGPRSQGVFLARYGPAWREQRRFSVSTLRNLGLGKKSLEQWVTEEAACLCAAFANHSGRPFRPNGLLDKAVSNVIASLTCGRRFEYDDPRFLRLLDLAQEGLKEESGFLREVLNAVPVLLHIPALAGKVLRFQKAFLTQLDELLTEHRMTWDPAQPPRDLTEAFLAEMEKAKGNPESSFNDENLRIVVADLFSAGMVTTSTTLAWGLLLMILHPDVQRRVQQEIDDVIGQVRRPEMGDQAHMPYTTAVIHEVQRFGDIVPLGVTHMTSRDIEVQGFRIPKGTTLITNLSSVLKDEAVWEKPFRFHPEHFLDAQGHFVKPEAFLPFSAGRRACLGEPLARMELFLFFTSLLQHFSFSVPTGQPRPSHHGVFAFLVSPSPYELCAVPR

Cytochrome P450 3A4 [27] = molecular target: T4, Cytochrome P450 3A4 (Homo sapiens, UniProt P08684); assay: Time/NADPH-dependent inhibition of CYP3A4 (unknown origin); assay type: ADME
T4 sequence (P08684 whole entry): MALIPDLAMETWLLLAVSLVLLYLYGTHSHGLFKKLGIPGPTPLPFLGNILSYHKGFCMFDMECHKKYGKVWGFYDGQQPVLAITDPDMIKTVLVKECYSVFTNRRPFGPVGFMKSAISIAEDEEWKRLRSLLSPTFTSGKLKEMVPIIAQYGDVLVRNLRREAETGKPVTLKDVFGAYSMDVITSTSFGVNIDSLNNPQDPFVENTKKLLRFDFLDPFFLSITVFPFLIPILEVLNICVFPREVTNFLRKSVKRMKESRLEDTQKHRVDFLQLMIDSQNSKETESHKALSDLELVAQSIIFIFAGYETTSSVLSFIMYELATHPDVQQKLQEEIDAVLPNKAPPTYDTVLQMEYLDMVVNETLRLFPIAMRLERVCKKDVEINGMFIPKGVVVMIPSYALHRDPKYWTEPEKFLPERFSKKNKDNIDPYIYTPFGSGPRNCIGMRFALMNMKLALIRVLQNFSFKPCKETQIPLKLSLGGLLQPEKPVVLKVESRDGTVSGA

Cytochrome P450 1A2 = molecular target: T5, Cytochrome P450 1A2 (Homo sapiens, UniProt P05177); assay: Time-dependent inhibition of CYP1A2 (unknown origin); assay type: ADME
T5 sequence (P05177 whole entry): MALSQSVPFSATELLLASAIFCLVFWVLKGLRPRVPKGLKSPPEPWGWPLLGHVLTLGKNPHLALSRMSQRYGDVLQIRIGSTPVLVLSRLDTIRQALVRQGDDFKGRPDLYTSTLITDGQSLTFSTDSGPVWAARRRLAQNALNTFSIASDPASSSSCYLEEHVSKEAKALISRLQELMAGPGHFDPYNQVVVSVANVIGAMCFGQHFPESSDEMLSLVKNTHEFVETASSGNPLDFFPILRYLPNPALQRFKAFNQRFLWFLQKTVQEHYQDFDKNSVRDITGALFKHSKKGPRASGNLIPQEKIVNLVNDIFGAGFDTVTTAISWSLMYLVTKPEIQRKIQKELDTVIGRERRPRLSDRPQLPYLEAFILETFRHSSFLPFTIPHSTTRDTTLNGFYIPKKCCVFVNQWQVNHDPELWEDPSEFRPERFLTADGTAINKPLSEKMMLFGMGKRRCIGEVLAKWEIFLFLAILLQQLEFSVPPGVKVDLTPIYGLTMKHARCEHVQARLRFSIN

Cytochrome P450 2C9 [28] = molecular target: T1, Cytochrome P450 2C9; assay: Time-dependent inhibition of CYP2C9 (unknown origin); assay type: ADME
Cytochrome P450 2C19 [29] = molecular target: T2, Cytochrome P450 2C19; assay: Time-dependent inhibition of CYP2C19 (unknown origin); assay type: ADME
Cytochrome P450 2D6 [30] = molecular target: T3, Cytochrome P450 2D6; assay: Time-dependent inhibition of CYP2D6 (unknown origin); assay type: ADME
Cytochrome P450 3A4 [31] = molecular target: T4, Cytochrome P450 3A4; assay: Time-dependent inhibition of CYP3A4 (unknown origin); assay type: ADME
[32] = Inhibition of human p-gp transfected in MDCK cells assessed as decrease in digoxin transport; assay type: cell-based
[33] = molecular target: Broad substrate specificity ATP-binding cassette transporter ABCG2 (Homo sapiens, UniProt Q9UNQ0); assay: Inhibition of BCRP (unknown origin) transfected in MDCK cells assessed as decrease in pitavastatin transport; assay type: cell-based
Sequence of Broad substrate specificity ATP-binding cassette transporter ABCG2 (Q9UNQ0 whole entry): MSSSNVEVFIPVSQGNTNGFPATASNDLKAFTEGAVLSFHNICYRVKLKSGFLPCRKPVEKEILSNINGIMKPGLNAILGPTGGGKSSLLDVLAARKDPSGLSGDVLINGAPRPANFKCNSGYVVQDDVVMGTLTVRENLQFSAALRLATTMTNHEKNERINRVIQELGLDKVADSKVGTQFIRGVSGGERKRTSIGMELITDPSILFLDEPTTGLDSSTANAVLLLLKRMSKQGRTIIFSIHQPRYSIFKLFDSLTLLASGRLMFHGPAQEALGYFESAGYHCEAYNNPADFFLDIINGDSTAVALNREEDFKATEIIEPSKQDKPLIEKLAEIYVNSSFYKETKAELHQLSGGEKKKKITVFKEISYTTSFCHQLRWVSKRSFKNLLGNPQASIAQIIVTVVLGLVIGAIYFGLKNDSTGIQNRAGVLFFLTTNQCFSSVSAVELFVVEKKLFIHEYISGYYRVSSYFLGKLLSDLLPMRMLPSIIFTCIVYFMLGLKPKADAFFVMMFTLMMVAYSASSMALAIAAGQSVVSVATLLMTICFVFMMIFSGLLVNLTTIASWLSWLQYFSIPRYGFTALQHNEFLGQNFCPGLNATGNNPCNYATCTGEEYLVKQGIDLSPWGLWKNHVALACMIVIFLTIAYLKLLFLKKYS

Mus musculus [34] = assay: In vivo inhibition of human IDO-1 expressed in non-tumor-bearing mouse assessed as reduction in plasma L-kynurenine levels at >= 200 mg/kg after 1 hr relative to control; assay type: functional
Panc02 = assay: Antitumor activity against mouse Pan02 tumor model administered as monotherapy; assay type: functional

T1 sequence (P11712 whole entry): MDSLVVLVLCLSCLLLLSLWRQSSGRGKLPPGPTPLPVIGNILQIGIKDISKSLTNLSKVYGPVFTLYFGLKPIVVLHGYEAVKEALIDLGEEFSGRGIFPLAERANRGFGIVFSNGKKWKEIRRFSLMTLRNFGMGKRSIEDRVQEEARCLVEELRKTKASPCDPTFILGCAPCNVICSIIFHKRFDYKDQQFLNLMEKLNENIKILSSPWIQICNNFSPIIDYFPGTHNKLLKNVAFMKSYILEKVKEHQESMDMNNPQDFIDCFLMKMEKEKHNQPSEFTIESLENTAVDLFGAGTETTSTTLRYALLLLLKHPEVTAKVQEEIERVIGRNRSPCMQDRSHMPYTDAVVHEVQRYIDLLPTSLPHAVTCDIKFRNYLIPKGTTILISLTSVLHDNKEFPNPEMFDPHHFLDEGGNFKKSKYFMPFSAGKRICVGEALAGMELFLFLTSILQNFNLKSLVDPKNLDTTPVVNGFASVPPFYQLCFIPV
Sequence of Indoleamine 2,3-dioxygenase 2 (Homo sapiens) (Q6ZQW0 whole entry): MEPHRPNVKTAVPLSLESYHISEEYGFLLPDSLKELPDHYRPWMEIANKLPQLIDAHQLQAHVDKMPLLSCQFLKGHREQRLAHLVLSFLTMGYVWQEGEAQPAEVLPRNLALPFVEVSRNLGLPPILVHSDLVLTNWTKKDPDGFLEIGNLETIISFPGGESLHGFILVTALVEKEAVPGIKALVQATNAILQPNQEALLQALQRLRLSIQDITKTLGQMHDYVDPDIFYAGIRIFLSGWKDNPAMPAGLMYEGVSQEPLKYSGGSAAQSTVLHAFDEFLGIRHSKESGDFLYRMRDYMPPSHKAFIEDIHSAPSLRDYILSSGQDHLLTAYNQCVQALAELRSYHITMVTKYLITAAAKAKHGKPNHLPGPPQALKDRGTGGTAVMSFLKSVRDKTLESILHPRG

O=C1CC(c2c[nH]c3ccc(F)cc23)C(=O)N1 (stereo unspecified) [PF-06840003]
IC50 (Cytochrome P450 2C9 [1]): > 100 µM | inhibition [2]: inactive | AUC (Mus musculus [3]): 1160 ng·h/mL | Vdss (Mus musculus [4]): 0.787 L/kg | CLH(app) [5]: 2.3 µL/min | CLH(app) [6]: 10.3 µL/min | Cmax (Rattus norvegicus [7]): 985 ng/mL | Cmax (Canis familiaris [8]): 219 ng/mL | AUC (Mus musculus [9]): 2170 ng·h/mL | AUC (Rattus norvegicus [10]): 6940 ng·h/mL | AUC (Canis familiaris [11]): 237 ng·h/mL | t1/2 (Rattus norvegicus [12]): 2.42 h | t1/2 (Canis familiaris [13]): 0.84 h | F (Mus musculus [14]): 59.3% | F (Rattus norvegicus [15]): 94% | F (Canis familiaris [16]): 18.6% | Kp [17]: 0.51 | K(p,uu,brain) [18]: 0.2 | Drug excretion [19]: < 1 %ID | Drug excretion [20]: < 1 %ID | Drug metabolism [21]: Metabolite_Detected | Drug metabolism [22]: Metabolite_Detected | Drug metabolism [23]: Metabolite_Detected | inhibition (INH) (Cytochrome P450 2C9 [24]): Not Active | inhibition (INH) (Cytochrome P450 2C19 [25]): Not Active | inhibition (INH) (Cytochrome P450 2D6 [26]): Not Active | inhibition (INH) (Cytochrome P450 3A4 [27]): Not Active | TDI (Cytochrome P450 1A2): Not Active | TDI (Cytochrome P450 2C9 [28]): Not Active | TDI (Cytochrome P450 2C19 [29]): Not Active | TDI (Cytochrome P450 2D6 [30]): Not Active | TDI (Cytochrome P450 3A4 [31]): Not Active | IC50 [32]: > 300 µM | IC50 [33]: 65.4 µM | inhibition (INH) (Mus musculus [34]): >=54% | Activity (Panc02): Active

Source: ChEMBL document CHEMBL4052817 (J Med Chem, 2017)
